Rows were chosen to be rich in hits. Some 4.1% of all compounds tested hit in one or more screens of this group.
KCNQ1 inh – blocks the human KCNQ1 potassium channel | AID 2642 | CHO-K1 KCNQ1, FluxOR thallium flux fluorescence; hits give high values | P51787 | B-score at 10 µM | hit rate 1.3% among 310,000;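 active means compounds whose thallium flux B-score, printed positive for inhibition, exceeds three library SD while starting fluorescence stays within three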;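 further: channel opened by potassium depolarization with thallium stimulus after 20 min compound exposure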
KCNK3 inh – human KCNK3 channel inhibition, primary screen. O14649. CHO-KCNK3 thallium flux, FluxOR fluorescence; hits give low values. hit rate 0.84% among 340,000. B-score at 10 µM;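 active means B-score under library mean minus 4 SD, starting fluorescence ratio at most library mean plus 5 SD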;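 further: more negative B-score means stronger inhibition of thallium flux through KCNK3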
hERG rescue – shields human hERG channel from block by proarrhythmic agents | Q12809 | CHO-hERG, FluxOR thallium flux, dofetilide IC70 present | activation (rescue from dofetilide block), less the hit threshold, % at 10 µM | hit rate 0.51% among 310,000 | AID 1511;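 active means activation above the mean of controls blocked by dofetilide plus 5 SD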;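 further: thallium influx through hERG after potassium depolarization seen as dye fluorescence rise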
KCC2 mod – KCC2 (human) Cl- transport modulation. AID 1456. B-score of Tl+ flux slope (higher = more flux/activation; lower = inhibition) at 10 µM. hit rate 2.2% among 190,000. Q9H2X9. KCC2 cells, thallium flux FluoZin-2 fluorescence;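 active means thallium flux slope and its plate-corrected score both differing from the plate sample mean at a set confidence after two filtering rounds, in either direction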;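 further: slope of fluorescence scaled to starting intensity during 10 to 20 s after thallium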
KCNK9 inh – inhibitors of human KCNK9 two-pore domain potassium channel. Q9NPC2. HEK293 KCNK9, FluxOR thallium flux fluorescence; hits give low values. B-score at 10 µM. hit rate 1.2% among 310,000. AID 488922;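 active means ratio B-score over 3 SD below the library mean, with starting fluorescence within 5 SD of its mean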;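 further: negative B-score means less thallium flux so channel inhibition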
KCNQ1 act – human KCNQ1 channel potentiation or activation; CHO-K1 KCNQ1, thallium flux FluxOR fluorescence; hits give high values; B-score at 10 µM; hit rate 0.35% among 310,000; AID 2648;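 active means fluorescence ratio B-score, a plate-corrected score, at least three library SD, with initial intensity B-score within 5 SD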
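Medium – assay buffer, equal DMSO in all wells · Material – CHO-K1 cell line with stable KCNQ1 potassium channel expression · Signal – kinetic FluxOR thallium fluorescence, 10-s 1-Hz baseline, 110-s post-stimulus read · Compound – single concentration per compound, DMSO matched to controls · Schedule – 37 °C overnight plating, 90-min dark dye load, 20-min compound pretreatment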
KCNQ1 inh valid – reconfirmed blocker of the human KCNQ1 potassium channel; AID 588353; hit rate 93% among 1,600; KCNQ1 cell line, FluxOR thallium flux fluorescence; inhibition, % at 10 µM; shares compounds with KCNQ1 inh;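 active means primary screen active, with duplicate mean exceeding buffer control mean plus 3 SD of buffer wells, cut at about 28% in these data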;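 further: 0% = buffer control ratio and 100% = XE991 inhibitor control ratio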
CHO KCNQ1 ctr – KCNQ1 inhibitor counter-screen hit in parental CHO cells | shares compounds with KCNQ1 inh | parental CHO-K1, FluxOR thallium flux fluorescence ratio; hits give low values; zero means no signal rise above baseline | fluorescence ratio (Tl flux) at 10 µM | hit rate 21% among 1,600 | AID 588366;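 active means mean of duplicate thallium-flux fluorescence ratios in parental host cells more than 5 SD below the buffer control mean, cut at about 0.38 in these data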;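 further: ratio is peak minus minimum fluorescence divided by baseline fluorescence; actives read low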
KCNQ1 APC inh – blocks human KCNQ1 current in automated patch clamp. hit rate 20% among 490. calls only at 10 µM. KCNQ1-CHO cells. shares compounds with KCNQ1 inh. AID 624120;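 active means KCNQ1 current drop exceeding 3 SD of negative control wells, seen in both duplicate runs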;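 further: steady state current during a 2 s step from -80 to +40 mV; negative values mean current inhibition and positive values mean potentiation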
KCNQ2 inh – rat KCNQ2 inhibition in KCNQ1 inhibitor specificity screen; shares compounds with KCNQ1 inh; KCNQ2 cells, FluxOR thallium flux fluorescence; inhibition, % at 10 µM; hit rate 71% among 1,600;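 active means mean percent inhibition of the KCNQ2 thallium signal more than 5 SD above the buffer-only control wells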;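 further: KCNQ2 expressed in CHO cells; 0% = buffer control wells and 100% = XE-991 inhibitor control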
KCNQ1-KCNE1 inh – selectivity of KCNQ1 inhibitors: inhibition of human KCNQ1/KCNE1 channel. KCNQ1/KCNE1 cells, FluxOR thallium flux fluorescence. inhibition, % at 10 µM. hit rate 77% among 1,600. AID 652147. shares compounds with KCNQ1 inh;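 active means mean percent inhibition of duplicate wells above the buffer-only control mean plus 3 SD of those controls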;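 further: 0% = buffer only wells and 100% = XE-991 inhibitor control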
Target sequence (P51787 whole entry, looked up): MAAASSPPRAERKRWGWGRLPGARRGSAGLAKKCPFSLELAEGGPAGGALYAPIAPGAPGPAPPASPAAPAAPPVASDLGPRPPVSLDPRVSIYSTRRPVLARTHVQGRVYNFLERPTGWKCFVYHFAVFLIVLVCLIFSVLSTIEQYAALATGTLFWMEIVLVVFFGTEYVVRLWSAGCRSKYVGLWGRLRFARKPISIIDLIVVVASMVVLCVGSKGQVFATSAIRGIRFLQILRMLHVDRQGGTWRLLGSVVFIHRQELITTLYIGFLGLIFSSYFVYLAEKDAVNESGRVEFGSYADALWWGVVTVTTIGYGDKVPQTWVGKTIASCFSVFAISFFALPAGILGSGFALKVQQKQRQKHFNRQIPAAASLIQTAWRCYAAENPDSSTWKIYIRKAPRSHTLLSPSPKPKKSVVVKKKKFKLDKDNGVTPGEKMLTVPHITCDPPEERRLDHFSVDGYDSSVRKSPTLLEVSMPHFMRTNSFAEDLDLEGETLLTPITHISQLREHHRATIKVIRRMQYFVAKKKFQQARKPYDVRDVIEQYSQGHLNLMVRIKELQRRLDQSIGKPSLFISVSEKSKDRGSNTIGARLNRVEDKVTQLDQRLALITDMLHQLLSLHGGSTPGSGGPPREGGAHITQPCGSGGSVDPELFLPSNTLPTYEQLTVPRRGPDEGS
* = called active by the depositor; i = inactive; nt = no result given; + = active, no number.

SMILES | KCNQ1 inh | KCNK3 inh | hERG rescue | KCC2 mod | KCNK9 inh | KCNQ1 act | KCNQ1 inh valid | CHO KCNQ1 ctr | KCNQ2 inh | KCNQ1-KCNE1 inh | others
CC1=C(C(=O)Nc2ccccc2)C(c2ccco2)NC(=S)N1 (stereo not given) | i | i | -5.9 | -0.445 | i | i | nt | nt | nt | nt
CC(=O)Nc1ccccc1OCC(=O)c1cc(C)n(Cc2cccs2)c1C | 7* | -9.43* | -20.8 | -1.61 | i | i | 110.0* | 0.424 | 99.0%* | 38.5%*
O=C(CNC(=O)c1ccccc1Cl)NCCc1cccs1 | nt | i | nt | nt | nt | nt | nt | nt | nt | nt
Cc1cccc(NC(=O)CSc2nc3ccccc3nc2N2CCCC2)c1C | i | i | -12.4 | nt | i | i | nt | nt | nt | nt
O=C(c1ccc(NC(=S)Nc2ccc(Cl)c(Cl)c2)cc1)N1CCCC1 | 9* | i | -15.2 | 0.248 | i | i | 36.0* | 0.499 | i | i
Cc1csc(NC(=O)c2sc3nc(-c4cccs4)ccc3c2N)n1 | 16* | nt | -9.2 | nt | i | i | 123.5* | 0.244* | i | i
FC(F)(F)c1cccc(-c2nc3nc(Cl)c(Cl)nc3[nH]2)c1 | 8* | i | -15.0 | -2.15 | i | i | 52.5* | 0.535 | i | i
COC(=O)[C@]1(C)N[C@H](CN(C)C(=O)NC(C)C)[C@@H]2C(=O)N(C)C(=O)[C@@H]21 | nt | i | nt | nt | nt | nt | nt | nt | nt | nt
COC(=O)Cc1nc(Nc2ccccc2)sc1C | 7* | i | -12.3 | 0.0642 | i | i | 47.0* | 0.448 | i | 46.5%*
COc1ccc(-c2cc(=NC(CC(C)C)C(=O)O)c3cc(C)ccc3o2)cc1 (stereo not given) | 9* | i | -16.4 | -1.78 | i | i | 70.0* | 0.454 | i | 54.0%*
COc1ccc(/C=N/NC(=O)c2cccc(NC(=O)c3ccccc3Cl)c2)cc1 | i | i | -7.3 | nt | i | i | nt | nt | nt | nt
CCN(CC)c1ccc(C(=O)OCC(=O)Nc2ccccc2-c2ccccc2)cc1 | 12* | i | -11.6 | -0.0397 | i | i | 108.0* | 0.438 | 96.0%* | 161.0%* | KCNQ1 APC inh=i
CCCS(=O)(=O)NCc1ccc2c(c1)cc(C)n2C | i | i | -10.7 | 0.235 | i | i | nt | nt | nt | nt
COc1ccc(-c2nn(-c3ccccc3)cc2C(=O)Nc2ccc(C(=O)O)cc2)cc1 | i | i | -1.2 | nt | i | i | nt | nt | nt | nt
Cc1cccc(OCCC(=O)OCC(=O)Nc2c(C)nn(-c3ccccc3)c2C)c1 | 10* | i | -19.8 | nt | i | i | 32.5* | 0.469 | 64.3%* | 35.5%*
CCOc1ccc(S(=O)(=O)NC2CCCC2)cc1 | i | i | -6.1 | nt | i | i | nt | nt | nt | nt
Cc1ccc(S(=O)(=O)c2nc(-c3cccs3)oc2N2CCC(C(N)=O)CC2)cc1 | nt | i | nt | nt | nt | nt | nt | nt | nt | nt
O=C(c1ccccc1)c1ccc(OCCCN2CCCC2)cc1 | i | i | -14.1 | -0.0466 | i | i | nt | nt | nt | nt
O=C(Nc1cccc(S(=O)(=O)NC2=NCCC2)c1)c1cnc(Cl)c(Cl)c1 | nt | i | nt | nt | nt | nt | nt | nt | nt | nt
COc1ccc(-c2cc(C(=O)N3CCN(c4cccc(C)c4C)CC3)c3ccccc3n2)cc1OC | 8* | i | -28.7 | nt | i | i | 60.5* | 0.448 | 108.0%* | 95.5%*
COC1CCC2(C)C(=CCC3C4CC(O)CC4(C)CCC32)C1 (stereo not given) | nt | i | nt | nt | nt | nt | nt | nt | nt | nt
COc1ccc(Nc2c[nH]c(=O)[nH]c2=O)cc1 | nt | i | nt | nt | nt | nt | nt | nt | nt | nt
CCOC(=O)c1oc2ccc(S(=O)(=O)n3nc(-c4cc(OC)c(OC)c(OC)c4)cc3N)cc2c1C | 7* | i | -35.8 | -1.21 | i | i | 62.5* | 0.419 | 71.0%* | 109.5%*
O=C(Nc1cccc(F)c1)OC(CN1CCCCC1)C(F)(F)F (stereo not given) | 7* | i | -10.3 | -0.214 | i | i | 80.0* | 0.479 | 81.3%* | 106.0%*
CC(=O)Nc1ccc(S(=O)(=O)NC(C)C(=O)NCC(c2ccco2)N(C)C)cc1 (stereo not given) | nt | i | nt | nt | nt | nt | nt | nt | nt | nt
SMILES | KCNQ1 inh | KCNK3 inh | hERG rescue | KCC2 mod | KCNK9 inh | KCNQ1 act | KCNQ1 inh valid | CHO KCNQ1 ctr | KCNQ2 inh | KCNQ1-KCNE1 inh | others
Cc1ccc(CC2(c3ccccc3)NC(=O)NC2=O)cc1 (stereo not given) | nt | i | nt | nt | nt | nt | nt | nt | nt | nt
O=C(NC(c1cccnc1)C(F)(F)F)c1cc(COc2ccc3c(c2)CCCC3)on1 (stereo not given) | 16* | i | -15.8 | nt | i | i | 138.5* | 0.361* | 118.3%* | +
N#CC1(Nc2ccc3ccccc3c2)CCCC1 | nt | i | nt | nt | nt | nt | nt | nt | nt | nt
Cc1ccc(-c2nc3ccccc3nc2-c2ccccc2)cc1 | 15* | i | -5.3 | nt | i | i | 88.5* | 0.406 | 108.0%* | 152.5%* | KCNQ1 APC inh=+
CSCCNC(=O)c1cccc(Cl)c1 | i | i | -7.0 | 0.992 | i | i | nt | nt | nt | nt
Cc1cc(C)c(S(=O)(=O)c2ccccc2C)c(N(C)C)n1 | i | i | -6.2 | nt | i | i | nt | nt | nt | nt
COC(=O)c1ccc([C@H](NC(=O)c2ccco2)[C@]2(C)C[C@H]2C2CCCCC2)cc1 | 6* | i | -7.0 | nt | i | i | 122.5* | 0.345* | 106.7%* | 167.5%*
O=S(=O)(NCCC1=CCCCC1)c1ccc(Br)cc1 | 7* | i | -14.3 | nt | i | i | 99.0* | 0.447 | 106.3%* | 150.5%* | KCNQ1 APC inh=+
CCN1C(=O)[C@H]2[C@@H](c3ccc(-c4ccc(OC)cc4)c(OC)c3)N3CCCC[C@@]3(C(=O)OC)[C@H]2C1=O | i | i | -5.3 | nt | i | i | nt | nt | nt | nt
O=S(=O)(Oc1ccc(C(=S)N2CCOCC2)cc1)c1ccc(Cl)cc1 | 8* | i | -4.4 | nt | i | i | 85.0* | 0.461 | i | 65.0%*
CCOc1ccc(CSC(=N)N)cc1Cl | i | i | -11.7 | -0.635 | i | i | nt | nt | nt | nt
